This is an account of results in ChEMBL document CHEMBL1155485, “Pyrimidine ribonucleotides with enhanced selectivity as P2Y(6) receptor agonists: novel 4-alkyloxyimino, (S)-methanocarba, and 5'-triphosphate gamma-ester modifications” (J Med Chem, 2010).

Series [1] concerns the target T1, P2Y purinoceptor 2 (Homo sapiens, UniProt P41231). In words: Agonist activity at human recombinant P2Y2 receptor expressed in human 1321N1 cells assessed as [3H]inositol phosphate production at 10 uM by scintillation proximity assay. The class given is functional, cell-based.
Series [2] deals with T2, P2Y purinoceptor 6 (Homo sapiens, UniProt Q15077). In words: Agonist activity at human recombinant P2Y6 receptor expressed in human 1321N1 cells assessed as [3H]inositol phosphate production up to 10 uM by scintillation proximity assay. The format is functional, cell-based. In outline: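 Human 1321N1 astrocytoma cells stably expressing the human P2Y2 or P2Y6 receptor, seeded at 20,000 cells/well two days before assay. Inositol lipids labelled for 16 h with 1.0 μCi myo-[3H]inositol in serum-free, inositol-free DMEM. Agonist added in HEPES pH 7.3/HBSS with LiCl, 30 min at 37°C. Stopped with ice-cold 50 mM formic acid; [3H]inositol phosphates counted by scintillation proximity assay. Triplicates.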
T2 sequence (Q15077 whole entry): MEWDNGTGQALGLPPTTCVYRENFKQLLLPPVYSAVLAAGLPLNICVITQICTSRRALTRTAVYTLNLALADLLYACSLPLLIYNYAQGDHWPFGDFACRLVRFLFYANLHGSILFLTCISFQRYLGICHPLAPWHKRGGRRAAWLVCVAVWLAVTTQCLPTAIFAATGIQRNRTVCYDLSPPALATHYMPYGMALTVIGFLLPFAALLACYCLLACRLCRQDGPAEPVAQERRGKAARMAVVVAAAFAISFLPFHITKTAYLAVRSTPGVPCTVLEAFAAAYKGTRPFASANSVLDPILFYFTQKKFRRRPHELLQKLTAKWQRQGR

Series [3] in a line: Stability assessed as half life by HPLC in presence of human 1321N1 cell membranes. The format is ADME, cell-based. In outline:
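Nucleotide (10 μL of 2 mg/mL aqueous stock) mixed with 90 μL of astrocytoma cell membrane suspension in Dulbecco's PBS pH 7.4 (final protein 14.9 μg/mL), incubated at 37°C. At intervals, aliquots were diluted tenfold in water or 5 mM TBAP and analysed by reverse-phase HPLC (TBAP–acetonitrile gradient). Half-life was taken from peak area.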

Series [4] addresses T2, P2Y purinoceptor 6. In words: Agonist activity at human recombinant P2Y6 receptor expressed in human 1321N1 cells assessed as [3H]inositol phosphate production by scintillation proximity assay. The format is functional, cell-based. In outline: (§1)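 Stably transfected 1321N1 astrocytoma cells (human P2Y2, P2Y4 or P2Y6 receptor) seeded at 20,000 cells/well two days before assay; labelled 16 h with myo-[3H]inositol (1.0 μCi) in serum-free inositol-free DMEM. Agonist added in HEPES pH 7.3/HBSS with LiCl (50 mM, fivefold stock), 30 min at 37°C; stopped with ice-cold 50 mM formic acid. [3H]inositol phosphates read by SPA.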

A short description of series [5]: Stability assessed as half life in aqueous acidic solution at pH 1.2 by HPLC. The following applies: buffer. The class given is physicochemical. In outline:
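Nucleotide (10 μL of 2 mg/mL aqueous stock) mixed with 90 μL of HCl/NaCl buffer pH 1.2 and held at 37°C. Aliquots taken at intervals were diluted tenfold in water or 5 mM TBAP and run on reverse-phase HPLC with a 5 mM TBAP–acetonitrile gradient. Half-life was derived from peak area.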

The next series concerns the target P2Y purinoceptor 4 (Homo sapiens, UniProt P51582). Description: Agonist activity at human recombinant P2Y4 receptor expressed in human 1321N1 cells assessed as [3H]inositol phosphate production by scintillation proximity assay. The class given is functional, cell-based. In outline: as §1
(In general: Scintillation proximity formats need no separation of bound from free tracer.)

Series [6] concerns the target T1, P2Y purinoceptor 2. Description: Agonist activity at human recombinant P2Y2 receptor expressed in human 1321N1 cells assessed as [3H]inositol phosphate production by scintillation proximity assay. The class given is functional, cell-based. In outline: as §1
The species entered for series [7] is Homo sapiens. In words: Selectivity ratio of EC50 for human P2Y2 receptor to EC50 for human P2Y6 receptor.
Series [8] is filed under the species Homo sapiens. Description: Selectivity ratio of EC50 for human P2Y4 receptor to EC50 for human P2Y6 receptor.

What is called EC50 is the concentration at which the effect is half-maximal.

P2Y purinoceptor 4, sequence (P51582 whole entry): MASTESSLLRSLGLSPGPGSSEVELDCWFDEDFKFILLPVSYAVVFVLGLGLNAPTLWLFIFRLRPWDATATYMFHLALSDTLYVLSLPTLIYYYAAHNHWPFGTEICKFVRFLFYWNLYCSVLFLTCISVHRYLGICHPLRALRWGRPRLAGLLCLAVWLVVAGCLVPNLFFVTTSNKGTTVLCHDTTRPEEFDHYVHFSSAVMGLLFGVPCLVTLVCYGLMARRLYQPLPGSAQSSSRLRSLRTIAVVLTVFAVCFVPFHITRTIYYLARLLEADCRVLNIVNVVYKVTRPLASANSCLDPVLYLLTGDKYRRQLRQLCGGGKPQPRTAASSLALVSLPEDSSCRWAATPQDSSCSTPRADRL
T1 sequence (P41231 whole entry): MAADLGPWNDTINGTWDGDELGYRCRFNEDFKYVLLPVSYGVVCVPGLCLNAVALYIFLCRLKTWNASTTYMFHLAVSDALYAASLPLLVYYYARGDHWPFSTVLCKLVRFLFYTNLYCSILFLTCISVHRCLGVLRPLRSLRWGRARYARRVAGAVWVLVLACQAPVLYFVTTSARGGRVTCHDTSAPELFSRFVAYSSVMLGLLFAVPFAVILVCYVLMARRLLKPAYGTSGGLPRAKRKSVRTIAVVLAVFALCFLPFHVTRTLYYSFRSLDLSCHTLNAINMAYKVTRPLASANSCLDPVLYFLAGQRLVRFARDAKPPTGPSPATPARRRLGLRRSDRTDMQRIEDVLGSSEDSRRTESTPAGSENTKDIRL

`CO/N=c1/ccn([C@@H]2O[C@H](COP(=O)(O)CP(=O)(O)O)[C@@H](O)[C@H]2O)c(=O)[nH]1`: the Activity at P2Y purinoceptor 2 [1] is less than 50%.
`CCN(CC)CC.O=c1ccn([C@@H]2O[C@H](COP(=O)(O)OP(=O)(O)OP(=O)(O)O[C@H]3O[C@H](CO)[C@@H](O)[C@H](O)[C@H]3O)[C@@H](O)[C@H]2O)c(=O)[nH]1`: the Activity on P2Y purinoceptor 6 [2] is less than 50%. Besides, the values for the t1/2 in series [3] and in series [5] were 29 h and 5.1 h, respectively. The EC50 at P2Y purinoceptor 6 [4] is more than 10000 nM.
Regarding `CC(C)(C)O/N=c1/ccn([C@@H]2O[C@H](COP(=O)(O)OP(=O)(O)O)[C@@H](O)[C@H]2O)c(=O)[nH]1`, the EC50 was 6230 nM at P2Y purinoceptor 4 and 3510 nM on P2Y purinoceptor 2 [6].
With `CCN(CC)CC.O=c1ccn([C@@H]2O[C@H](COP(=O)(O)CP(=O)(O)OP(=O)(O)O[C@H]3O[C@H](CO)[C@@H](O)[C@H](O)[C@H]3O)[C@@H](O)[C@H]2O)c(=O)[nH]1`, on P2Y purinoceptor 6 [2], the Activity was less than 50%. Also, the t1/2 in [3] was 19 h; in [5], 2.8 h. Besides, the EC50 on P2Y purinoceptor 6 [4] was more than 10000 nM.
As for `CCN(CC)CC.O=c1ccn([C@@H]2O[C@H](COP(=O)(O)OP(=O)(O)OP(=O)(O)Oc3ccccc3)[C@@H](O)[C@H]2O)c(=O)[nH]1`, the Activity on P2Y purinoceptor 6 [2] and on P2Y purinoceptor 2 [1] was less than 50% each time. Moreover, the t1/2 in series [3] amounted to 43 h; in series [5], 164 h. Moreover, the EC50 on P2Y purinoceptor 6 [4] is 2130 nM; on P2Y purinoceptor 2 [6], more than 10000 nM.
On to `CO/N=c1/ccn([C@@H]2O[C@H](COP(=O)(O)OP(=O)(O)OP(=O)(O)O[C@H]3O[C@H](CO)[C@@H](O)[C@H](O)[C@H]3O)[C@@H](O)[C@H]2O)c(=O)[nH]1`, for which the EC50 was 180 nM on P2Y purinoceptor 6 [4] and more than 10000 nM on P2Y purinoceptor 2 [6]. For the same molecule, at P2Y purinoceptor 2 [1], the Activity was less than 50%.
`CCN(CC)CC.CO/N=c1/ccn([C@@H]2O[C@H](COP(=O)(O)OP(=O)(O)O)[C@@H](O)[C@H]2O)c(=O)[nH]1`: the t1/2 in series [3] worked out at 55 h; in [5] it was 116 h. Further, the EC50 was found to be 6450 nM at P2Y purinoceptor 4 and 3600 nM on P2Y purinoceptor 2 [6].
Take `CO/N=c1/ccn([C@@H]2O[C@H](COP(=O)(O)OP(=O)(O)OP(=O)(O)Oc3ccccc3)[C@@H](O)[C@H]2O)c(=O)[nH]1`: the EC50 on P2Y purinoceptor 6 [4] was 3490 nM; at P2Y purinoceptor 2 [6] it was more than 10000 nM. The Activity at P2Y purinoceptor 2 [1] is less than 50%.
Turning to `O=c1[nH]c(=O)n([C@@H]2O[C@H](COP(=O)(O)OP(=O)(O)OP(=O)(O)O[C@H]3O[C@H](CO)[C@@H](O)[C@H](O)[C@H]3O)[C@@H](O)[C@H]2O)cc1I`, the EC50 at P2Y purinoceptor 6 [4] stood at 4690 nM.
For `O=C(Cn1c(=O)ccn([C@@H]2O[C@H](COP(=O)(O)OP(=O)(O)OP(=O)(O)O[C@H]3O[C@H](CO)[C@@H](O)[C@H](O)[C@H]3O)[C@@H](O)[C@H]2O)c1=O)c1ccccc1`, the Activity at P2Y purinoceptor 6 [2] is less than 50%. In addition, the EC50 on P2Y purinoceptor 6 [4] is more than 10000 nM.
On to `CCN(CC)CC.O=c1ccn([C@@H]2O[C@H](COP(=O)(O)OP(=O)(O)OP(=O)(O)OC3CCCCC3)[C@@H](O)[C@H]2O)c(=O)[nH]1`, for which the t1/2 in [3] amounted to 62 h; in series [5], 193 h. The EC50 on P2Y purinoceptor 6 [4] turned out to be 6990 nM; on P2Y purinoceptor 2 [6], 2280 nM.
For the molecule `CCN(CC)CC.CO/N=c1/ccn([C@@H]2O[C@H](COP(=O)(O)OP(=O)(O)OP(=O)(O)OC[C@H]3O[C@@H](n4ccc(=O)[nH]c4=O)[C@H](O)[C@@H]3O)[C@@H](O)[C@H]2O)c(=O)[nH]1`, the t1/2 is 23 h in series [3] and 120 h in series [5]. The EC50 amounted to 790 nM at P2Y purinoceptor 4, 12 nM at P2Y purinoceptor 6 [4] and 170 nM at P2Y purinoceptor 2 [6]. For the same molecule, the Ratio EC50 was determined as 14 in the series filed under Homo sapiens [7] and 66 in the series listed under Homo sapiens [8].
Take `O=c1ccn([C@@H]2O[C@H](COP(=O)(O)OP(=O)(O)OP(=O)(O)O)[C@@H](O)[C@H]2O)c(=O)[nH]1` [URIDINE TRIPHOSPHATE]: the t1/2 in series [3] came to 31 h; in series [5], 23 h.
On to `CO/N=c1\ccn([C@@H]2O[C@H](COP(=O)(O)OP(=O)(O)OP(=O)(O)O)[C@@H](O)[C@H]2O)c(=O)[nH]1`, for which the EC50 was 50 nM on P2Y purinoceptor 4, 80 nM at P2Y purinoceptor 6 [4] and 50 nM on P2Y purinoceptor 2 [6].
For `O=c1ccn([C@@]23C[C@H]2[C@H](COP(=O)(O)OP(=O)(O)OP(=O)(O)O)[C@@H](O)[C@H]3O)c(=O)[nH]1`, the concentration giving a half-maximal response (EC50) stood at 300 nM at P2Y purinoceptor 4, 1370 nM on P2Y purinoceptor 6 [4] and 80 nM on P2Y purinoceptor 2 [6].
Consider `O=c1[nH]c(=O)n([C@@H]2O[C@H](COP(=O)(O)CP(=O)(O)O)[C@@H](O)[C@H]2O)cc1I`, for which the EC50 on P2Y purinoceptor 6 [4] worked out at 130 nM.
On the same count and under the same terms, with `O=c1[nH]c(=O)n([C@@H]2O[C@H](COP(=O)(O)OP(=O)(O)O)[C@@H](O)[C@H]2O)cc1I` the figure was 15 nM.
As for `CCN(CC)CC.O=c1ccn([C@@H]2O[C@H](COP(=O)(O)CP(=O)(O)OP(=O)(O)OC[C@H]3O[C@@H](n4ccc(=O)[nH]c4=O)[C@H](O)[C@@H]3O)[C@@H](O)[C@H]2O)c(=O)[nH]1`, the t1/2 turned out to be 62 h in series [3] and 34 h in series [5]. Also, the values for the EC50 on P2Y purinoceptor 6 [4] and on P2Y purinoceptor 2 [6] were 1300 nM and more than 10000 nM, respectively.
Take `CCN(CC)CC.O=c1[nH]/c(=N\OCc2ccccc2)ccn1[C@@H]1O[C@H](COP(=O)(O)OP(=O)(O)O)[C@@H](O)[C@H]1O`: the t1/2 came out at 26 h in series [3] and 126 h in [5]. For the same molecule, the EC50 on P2Y purinoceptor 4 stood at 1150 nM; at P2Y purinoceptor 2 [6], 2130 nM. Also, the Ratio EC50 was 82 in the series listed under Homo sapiens [7] and 44 in the series filed under Homo sapiens [8].
For `O=c1ccn([C@@H]2O[C@H](COP(=O)(O)CP(=O)(O)O)[C@@H](O)[C@H]2O)c(=O)[nH]1`, the EC50 at P2Y purinoceptor 6 [4] was 700 nM.
For `CONc1ccn([C@@H]2O[C@H](COP(=O)(O)OP(=O)(O)OP(=O)(O)OC[C@H]3O[C@@H](n4ccc(NOC)nc4=O)[C@H](O)[C@@H]3O)[C@@H](O)[C@H]2O)c(=O)n1`, the EC50 at P2Y purinoceptor 4 was 560 nM; at P2Y purinoceptor 6 [4], 63 nM; at P2Y purinoceptor 2 [6], 2120 nM.
As to `CCO/N=c1/ccn([C@@H]2O[C@H](COP(=O)(O)OP(=O)(O)O)[C@@H](O)[C@H]2O)c(=O)[nH]1`, the values for the EC50 at P2Y purinoceptor 4 and at P2Y purinoceptor 2 [6] were 180 nM and 280 nM, respectively.
